Drawing on ChEMBL document CHEMBL1142917, “Synthesis and structure-antibacterial activity relationship investigation of isomeric 2,3,5-substituted perhydropyrrolo[3,4-d]isoxazole-4,6-diones” (2007), this text covers MIC for 45 compounds.

One assay deals with Enterococcus faecalis. Kind of assay: Antibacterial activity against Enterococcus faecalis ATCC 29212 by broth microdilution method. It is filed as functional. The method in brief:
(§1)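 NCCLS broth microdilution in Mueller–Hinton broth, DMSO stocks. Twofold series of 1600 to 0.39 μg/ml, or 1000 to 0.975 μg/ml for some compounds. Inoculum set to 0.5 McFarland (1×10^8 CFU/ml), diluted 1/10, giving 5×10^5 CFU/ml per well. Plates incubated 16-20 h at 35 °C. MIC taken as the lowest concentration preventing visible growth. Ampicillin reference.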
For orientation: Broth dilution looks for growth in wells or tubes with falling amounts of substance.

The next assay has as its system Staphylococcus aureus. Kind of assay: Antibacterial activity against Staphylococcus aureus ATCC 25923 by broth microdilution method. It is filed as functional. The gist of the method:
as §1

SMILES strings stand for the structures. Converted amounts (≈) assume the structure as drawn. A value given as a limit tells only on which side of the number the result lay.

As for `CN(C)c1ccc([C@@H]2[C@@H]3C(=O)N(c4ccccc4)C(=O)[C@@H]3ON2C)cc1`, the MIC in the assay on Enterococcus faecalis was greater than 4550 µM; in the assay with Staphylococcus aureus, 4550 µM (≈ 1600 µg/mL).

Regarding `CN1C(=O)[C@@H]2[C@@H](ON(C)[C@H]2c2cccc(Cl)c2)C1=O` (relative stereo), the MIC came to 1430 µM (≈ 401 µg/mL) with Enterococcus faecalis and 710 µM (≈ 199 µg/mL) with Staphylococcus aureus.

`CN1C(=O)[C@H]2[C@@H](c3ccccc3)N(C)O[C@H]2C1=O` (relative stereo): the MIC turned out to be 1620 µM (≈ 399 µg/mL) in the assay on Enterococcus faecalis and 810 µM (≈ 199 µg/mL) in the assay on Staphylococcus aureus.

As to `Cc1ccc([C@H]2[C@@H]3C(=O)N(c4ccccc4)C(=O)[C@@H]3ON2C)cc1` (relative stereo), the minimum inhibitory concentration (MIC) against Enterococcus faecalis stood at 1240 µM (≈ 400 µg/mL); in the assay on Staphylococcus aureus, 620 µM (≈ 200 µg/mL).

For `COc1cc([C@@H]2[C@@H]3C(=O)N(C)C(=O)[C@@H]3ON2C)ccc1OCc1ccccc1` (relative stereo), the MIC against Enterococcus faecalis and against Staphylococcus aureus was 130 µM (≈ 49.7 µg/mL) each time.

Take `COc1cc([C@H]2[C@@H]3C(=O)N(C)C(=O)[C@@H]3ON2C)ccc1OCc1ccccc1` (relative stereo): the minimum inhibitory concentration (MIC) with Enterococcus faecalis stood at 650 µM (≈ 249 µg/mL); against Staphylococcus aureus, 330 µM (≈ 126 µg/mL).

`COc1ccc([C@H]2[C@@H]3C(=O)N(C)C(=O)[C@@H]3ON2C)cc1` (relative stereo): the MIC in the assay on Enterococcus faecalis is greater than 5790 µM; with Staphylococcus aureus, 1450 µM (≈ 401 µg/mL).

On to `COc1cc([C@H]2[C@@H]3C(=O)N(c4ccccc4)C(=O)[C@@H]3ON2C)ccc1OCc1ccccc1`, for which the MIC against Enterococcus faecalis was determined as 1130 µM (≈ 502 µg/mL); against Staphylococcus aureus, 280 µM (≈ 124 µg/mL).

Turning to `CN1O[C@H]2C(=O)N(c3ccccc3)C(=O)[C@H]2[C@@H]1c1ccccc1` (relative stereo), the minimum inhibitory concentration (MIC) against Enterococcus faecalis was 1620 µM (≈ 500 µg/mL); against Staphylococcus aureus, 410 µM (≈ 126 µg/mL).

Regarding `CN1C(=O)[C@H]2[C@@H](c3ccc(N(C)C)cc3)N(C)O[C@H]2C1=O` (relative stereo), the MIC against Enterococcus faecalis and against Staphylococcus aureus was 1380 µM (≈ 399 µg/mL) each time.

On to `CN1C(=O)[C@H]2[C@@H](c3cccc(Br)c3)N(C)O[C@H]2C1=O` (relative stereo), for which the figures for the MIC against Enterococcus faecalis and with Staphylococcus aureus were 620 µM (≈ 202 µg/mL) and 1230 µM (≈ 400 µg/mL), respectively.

In the case of `COc1ccc([C@@H]2[C@@H]3C(=O)N(C)C(=O)[C@@H]3ON2C)cc1` (relative stereo), the results for the MIC against Enterococcus faecalis and in the assay with Staphylococcus aureus were greater than 5790 µM and 5790 µM (≈ 1600 µg/mL), respectively.

For `CN1O[C@H]2C(=O)N(c3ccccc3)C(=O)[C@H]2[C@@H]1c1cccc(Br)c1` (relative stereo), the MIC against Enterococcus faecalis stood at 520 µM (≈ 201 µg/mL); against Staphylococcus aureus it was 130 µM (≈ 50.3 µg/mL).

For `Cc1ccc([C@@H]2[C@@H]3C(=O)N(C)C(=O)[C@@H]3ON2C)cc1` (relative stereo), the MIC against Enterococcus faecalis is greater than 6150 µM; in the assay on Staphylococcus aureus, 6150 µM (≈ 1600 µg/mL).

Take `CN1C(=O)[C@H]2[C@@H](c3cccc(Cl)c3)N(C)O[C@H]2C1=O` (relative stereo): the MIC turned out to be 2850 µM (≈ 800 µg/mL) against Enterococcus faecalis and 1430 µM (≈ 401 µg/mL) in the assay with Staphylococcus aureus.

With `CN1O[C@H]2C(=O)N(c3ccccc3)C(=O)[C@H]2[C@H]1c1ccc(Cl)cc1`, the MIC came out at 730 µM (≈ 250 µg/mL) in the assay on Enterococcus faecalis and 360 µM (≈ 123 µg/mL) in the assay on Staphylococcus aureus.

For `COc1ccc([C@@H]2[C@@H]3C(=O)N(c4ccccc4)C(=O)[C@@H]3ON2C)cc1` (relative stereo), the MIC against Enterococcus faecalis amounted to 1180 µM (≈ 399 µg/mL); in the assay with Staphylococcus aureus it was 590 µM (≈ 200 µg/mL).

`COc1cc([C@@H]2[C@@H]3C(=O)N(c4ccccc4)C(=O)[C@@H]3ON2C)ccc1OCc1ccccc1`: the minimal inhibitory concentration (MIC) against Enterococcus faecalis was greater than 3600 µM; with Staphylococcus aureus, 3600 µM (≈ 1600 µg/mL).

`CN1C(=O)[C@H]2[C@@H](c3ccc(Cl)cc3)N(C)O[C@H]2C1=O`: the MIC against Enterococcus faecalis and in the assay with Staphylococcus aureus was 1430 µM (≈ 401 µg/mL) in each case.

As to `CN1C(=O)[C@@H]2[C@@H](ON(C)[C@H]2c2cccc(Br)c2)C1=O` (relative stereo), the MIC with Enterococcus faecalis was 1230 µM (≈ 400 µg/mL); with Staphylococcus aureus, 620 µM (≈ 202 µg/mL).

Consider `CN1C(=O)[C@H]2[C@@H](c3ccc([N+](=O)[O-])cc3)N(C)O[C@H]2C1=O`, for which the MIC was 690 µM (≈ 201 µg/mL) against Enterococcus faecalis and 1370 µM (≈ 399 µg/mL) against Staphylococcus aureus.

On to `Cc1ccc([C@@H]2[C@@H]3C(=O)N(c4ccccc4)C(=O)[C@@H]3ON2C)cc1` (relative stereo), for which the minimum inhibitory concentration (MIC) in the assay on Enterococcus faecalis and against Staphylococcus aureus was 3100 µM (≈ 999 µg/mL) each time.

`CCN(CC)c1ccc([C@H]2[C@@H]3C(=O)N(C)C(=O)[C@@H]3ON2C)cc1` (relative stereo): the MIC in the assay on Enterococcus faecalis and in the assay with Staphylococcus aureus was 630 µM (≈ 200 µg/mL) each time.

On to `CN1O[C@H]2C(=O)N(c3ccccc3)C(=O)[C@H]2[C@H]1c1ccc(Br)cc1` (relative stereo), for which the MIC in the assay on Enterococcus faecalis is 520 µM (≈ 201 µg/mL); with Staphylococcus aureus it was 120 µM (≈ 46.5 µg/mL).

Regarding `CCN(CC)c1ccc([C@H]2[C@@H]3C(=O)N(c4ccccc4)C(=O)[C@@H]3ON2C)cc1`, the MIC with Enterococcus faecalis and in the assay on Staphylococcus aureus was 4220 µM (≈ 1600 µg/mL) in each case.

Consider `CCN(CC)c1ccc([C@@H]2[C@@H]3C(=O)N(c4ccccc4)C(=O)[C@@H]3ON2C)cc1` (relative stereo), for which the MIC in the assay with Enterococcus faecalis turned out to be 660 µM (≈ 250 µg/mL); in the assay on Staphylococcus aureus, 330 µM (≈ 125 µg/mL).

In the case of `CN1C(=O)[C@@H]2[C@@H](ON(C)[C@H]2c2ccc(N(C)C)cc2)C1=O` (relative stereo), the figures for the MIC against Enterococcus faecalis and in the assay with Staphylococcus aureus were 5530 µM (≈ 1600 µg/mL) and 1380 µM (≈ 399 µg/mL), respectively.

On to `CN1C(=O)[C@H]2[C@@H](c3ccc(N(C)C)cc3)N(c3ccccc3)O[C@H]2C1=O` (relative stereo), for which the minimum inhibitory concentration (MIC) against Enterococcus faecalis and against Staphylococcus aureus was 280 µM (≈ 98.4 µg/mL) throughout.

Consider `CC1(C)S[C@@H]2[C@H](NC(=O)[C@H](N)c3ccccc3)C(=O)N2[C@H]1C(=O)O` [AMPICILLIN], for which the minimum inhibitory concentration (MIC) with Enterococcus faecalis and against Staphylococcus aureus was 2 µM (≈ 0.699 µg/mL) each time.

As for `CN1O[C@H]2C(=O)N(c3ccccc3)C(=O)[C@H]2[C@H]1c1cccc(Br)c1` (relative stereo), the MIC against Enterococcus faecalis is 650 µM (≈ 252 µg/mL); with Staphylococcus aureus, 320 µM (≈ 124 µg/mL).

Take `Cc1ccc([C@H]2[C@@H]3C(=O)N(C)C(=O)[C@@H]3ON2C)cc1` (relative stereo): the MIC was 6150 µM (≈ 1600 µg/mL) in the assay with Enterococcus faecalis and 3070 µM (≈ 799 µg/mL) with Staphylococcus aureus.

Turning to `CN1C(=O)[C@@H]2[C@@H](ON(C)[C@H]2c2ccc([N+](=O)[O-])cc2)C1=O`, the results for the MIC with Enterococcus faecalis and in the assay with Staphylococcus aureus were 5490 µM (≈ 1600 µg/mL) and 2750 µM (≈ 801 µg/mL), respectively.

Consider `CN1C(=O)[C@@H]2[C@@H](ON(c3ccccc3)[C@H]2c2ccc(N(C)C)cc2)C1=O` (relative stereo), for which the MIC came to 1140 µM (≈ 401 µg/mL) against Enterococcus faecalis and 280 µM (≈ 98.4 µg/mL) in the assay with Staphylococcus aureus.

As to `CN1C(=O)[C@H]2[C@@H](c3ccc(Br)cc3)N(C)O[C@H]2C1=O` (relative stereo), the figures for the MIC against Enterococcus faecalis and in the assay with Staphylococcus aureus were 1230 µM (≈ 400 µg/mL) and 2460 µM (≈ 800 µg/mL), respectively.

As for `CN1C(=O)[C@@H]2[C@@H](ON(C)[C@H]2c2ccccc2)C1=O` (relative stereo), the values for the MIC with Enterococcus faecalis and against Staphylococcus aureus were 1020 µM (≈ 251 µg/mL) and 510 µM (≈ 126 µg/mL), respectively.

For `CN1O[C@H]2C(=O)N(c3ccccc3)C(=O)[C@H]2[C@@H]1c1ccc(Cl)cc1`, the minimum inhibitory concentration (MIC) against Enterococcus faecalis and against Staphylococcus aureus was 1170 µM (≈ 401 µg/mL) in each case.

Consider `CN1O[C@H]2C(=O)N(c3ccccc3)C(=O)[C@H]2[C@H]1c1ccc([N+](=O)[O-])cc1`, for which the minimal inhibitory concentration (MIC) with Enterococcus faecalis is 710 µM (≈ 251 µg/mL); in the assay on Staphylococcus aureus it was 570 µM (≈ 201 µg/mL).

In the case of `CN1C(=O)[C@@H]2[C@@H](ON(C)[C@H]2c2ccc(Cl)cc2)C1=O`, the minimum inhibitory concentration (MIC) against Enterococcus faecalis and in the assay with Staphylococcus aureus was 1430 µM (≈ 401 µg/mL) throughout.

On to `CN1O[C@H]2C(=O)N(c3ccccc3)C(=O)[C@H]2[C@@H]1c1ccc(Br)cc1` (relative stereo), for which the MIC in the assay on Enterococcus faecalis was found to be 520 µM (≈ 201 µg/mL); in the assay on Staphylococcus aureus it was 130 µM (≈ 50.3 µg/mL).

`CCN(CC)c1ccc([C@@H]2[C@@H]3C(=O)N(C)C(=O)[C@@H]3ON2C)cc1` (relative stereo): the MIC in the assay with Enterococcus faecalis and against Staphylococcus aureus was 80 µM (≈ 25.4 µg/mL) in each case.

For `COc1ccc([C@H]2[C@@H]3C(=O)N(c4ccccc4)C(=O)[C@@H]3ON2C)cc1` (relative stereo), the minimum inhibitory concentration (MIC) in the assay on Enterococcus faecalis and in the assay on Staphylococcus aureus was 1180 µM (≈ 399 µg/mL) each time.

In the case of `CN(C)c1ccc([C@H]2[C@@H]3C(=O)N(c4ccccc4)C(=O)[C@@H]3ON2C)cc1`, the MIC came out at 710 µM (≈ 249 µg/mL) in the assay on Enterococcus faecalis and 360 µM (≈ 127 µg/mL) in the assay with Staphylococcus aureus.

As for `CN1O[C@H]2C(=O)N(c3ccccc3)C(=O)[C@H]2[C@@H]1c1ccc([N+](=O)[O-])cc1`, the MIC in the assay with Enterococcus faecalis turned out to be 280 µM (≈ 98.9 µg/mL); against Staphylococcus aureus, 570 µM (≈ 201 µg/mL).

For the compound `CN1C(=O)[C@@H]2[C@@H](ON(C)[C@H]2c2ccc(Br)cc2)C1=O` (relative stereo), the MIC in the assay with Enterococcus faecalis was found to be 620 µM (≈ 202 µg/mL); against Staphylococcus aureus, 310 µM (≈ 101 µg/mL).

Consider `CN1O[C@H]2C(=O)N(c3ccccc3)C(=O)[C@H]2[C@H]1c1ccccc1` (relative stereo), for which the MIC in the assay on Enterococcus faecalis is 5190 µM (≈ 1600 µg/mL); against Staphylococcus aureus, greater than 5190 µM.

Broadly, the MIC is the least concentration at which growth counts as inhibited.
